Experimental data from the RNAGym collection of RNA variant scans (doi:10.1038/s41586-018-0170-7).

B1: tRNA (parent)
chain: GUUCCGUUGGCGUAAUGGUAACGCGUCUCCCUCCUAAGGAGAAGACUGCGGGUUCGAGUCCCGUACGGAACG

Variants of: B1
Assay: yeast fitness, log relative to wild type (ln ratio); higher = fitter; tRNA-Arg(CCU), competitive growth, 37 C, 1 M NaCl
Summary of the method: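 Fitness is the natural log of a genotype's generation count divided by that of the wild type. A combinatorial library of tRNA-Arg(CCU) variants sat on a HIS3 centromeric plasmid in BY4742 lacking the chromosomal gene, from two independent transformations. Pools grew 4 generations in SC-HIS at 30 °C, then ~6.5 generations (~26.5 h) in SC-HIS 1M NaCl at 37 °C, with three outputs per input. Generations came from OD-scaled log2 output/input frequency, inverse-variance weighted across replicates, with variants counted by 125 bp paired-end Illumina sequencing.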
With GUUCCGUUGGCGUAAUGGUAACGCGUCUCCCUCCUAAGGAGAAGAUUGCGGGUUCGAGUCCCGUACGGGGUG [C46U A69G A70G C71U] the “yeast fitness (ln)” value was -0.237.
For GUUCCUUUGGCGUAAUGGUAACGCGUUUCCCUCCUAAGGAGAAGACUGCGGGUUCGAGUCCCGUACGGAGUG [G6U C27U A70G C71U], the “yeast fitness (ln)” value was -0.368.
For GCUCCGUUGGCGUAAUGGUAACGCGUUUCCCUCCUAAGGAGAAGACUGCGGGUUCGAGUCCCGUAUGGAACG [U2C C27U C66U], the “yeast fitness (ln)” value was -0.0757.
In the case of AUUCCUUUGGCGUAAUGGUAACGCGUUUCCCUCCUAAGGAGAAGAUUGCGGGUUCGAGUCCCGUACGGGGCG [G1A G6U C27U C46U A69G A70G], the “yeast fitness (ln)” value is reported as -0.307.
In the case of AUUCCAUUGGCGUAAUGGUAACGCGUUUCCCUCCUAAGGAGACGACUGCGGGUUCGAGUCCCGUACGGAGUG [G1A G6A C27U A43C A70G C71U], the “yeast fitness (ln)” value is reported as -0.351.
In the case of AUUCCGUUGGCGUAAUGGUAACGCGUCUCCCUCCUAAGGAGAAGACUGCGGGUUCGAGUCCCGUACGGGACG [G1A A69G], the “yeast fitness (ln)” value is reported as -0.141.
With GCUCCUUUGGCGUAAUGGUAACGCGUUUCCCUCCUAAGGAGACGAUUGCGGGUUCGAGUCCCGUACGGGGUG [U2C G6U C27U A43C C46U A69G A70G C71U] the “yeast fitness (ln)” value was -0.188.
For AGUCCUUUGGCGUAAUGGUAACGCGUCUCCCUCCUAAGGAGAAGACUGCGGGUUCGAGUCCCGUAUGGAACG [G1A U2G G6U C66U], the “yeast fitness (ln)” value was -0.203.
For GCUCCAUUGGCGUAAUGGUAACGCGUUUCCCUCCUAAGGAGAAGACUGCGGGUUCGAGUCCCGUAUGGGGCG [U2C G6A C27U C66U A69G A70G], the “yeast fitness (ln)” value was -0.0504.
In the case of AGUCCGUUGGCGUAAUGGUAACGCGUCUCCCUCCUAAGGAGAAGACUGCGGGUUCGAGUCCCGUACGGAUCG [G1A U2G A70U], the “yeast fitness (ln)” value is reported as -0.124.
With ACUCCGUUGGCGUAAUGGUAACGCGUUUCCCUCCUAAGGAGAAGAUUGCGGGUUCGAGUCCCGUAUGGAUCG [G1A U2C C27U C46U C66U A70U] the “yeast fitness (ln)” value was -0.0209.
With GCUCCGUUGGCGUAAUGGUAACGCGUCUCCCUCCUAAGGAGAAGACUGCGGGUUCGAGUCCCGUACGGGUUG [U2C A69G A70U C71U] the “yeast fitness (ln)” value was -0.199.
With AUUCCAUUGGCGUAAUGGUAACGCGUUUCCCUCCUAAGGAGACGACUGCGGGUUCGAGUCCCGUACGGAUUG [G1A G6A C27U A43C A70U C71U] the “yeast fitness (ln)” value was -0.314.
In the case of AGUCCAUUGGCGUAAUGGUAACGCGUCUCCCUCCUAAGGAGACGAUUGCGGGUUCGAGUCCCGUACGGGGCG [G1A U2G G6A A43C C46U A69G A70G], the “yeast fitness (ln)” value is reported as -0.292.
For ACUCCAUUGGCGUAAUGGUAACGCGUCUCCCUCCUAAGGAGAAGAUUGCGGGUUCGAGUCCCGUACGGAUCG [G1A U2C G6A C46U A70U], the “yeast fitness (ln)” value was -0.0702.
In the case of GCUCCUUUGGCGUAAUGGUAACGCGUUUCCCUCCUAAGGAGAAGAUUGCGGGUUCGAGUCCCGUAUGGGGUG [U2C G6U C27U C46U C66U A69G A70G C71U], the “yeast fitness (ln)” value is reported as -0.493.
For AUUCCUUUGGCGUAAUGGUAACGCGUUUCCCUCCUAAGGAGAAGACUGCGGGUUCGAGUCCCGUACGGAACG [G1A G6U C27U], the “yeast fitness (ln)” value was -0.16.
For GGUCCUUUGGCGUAAUGGUAACGCGUCUCCCUCCUAAGGAGACGACUGCGGGUUCGAGUCCCGUACGGAGUG [U2G G6U A43C A70G C71U], the “yeast fitness (ln)” value was -0.282.
With GUUCCUUUGGCGUAAUGGUAACGCGUUUCCCUCCUAAGGAGAAGAUUGCGGGUUCGAGUCCCGUAAGGAGCG [G6U C27U C46U C66A A70G] the “yeast fitness (ln)” value was -0.04.
For AUUCCUUUGGCGUAAUGGUAACGCGUUUCCCUCCUAAGGAGACGACUGCGGGUUCGAGUCCCGUAUGGAAUG [G1A G6U C27U A43C C66U C71U], the “yeast fitness (ln)” value was -0.403.
With GGUCCGUUGGCGUAAUGGUAACGCGUUUCCCUCCUAAGGAGAAGACUGCGGGUUCGAGUCCCGUAAGGAACG [U2G C27U C66A] the “yeast fitness (ln)” value was -0.0584.
In the case of GUUCCAUUGGCGUAAUGGUAACGCGUUUCCCUCCUAAGGAGAAGAUUGCGGGUUCGAGUCCCGUACGGAGCG [G6A C27U C46U A70G], the “yeast fitness (ln)” value is reported as -0.132.
In the case of AUUCCUUUGGCGUAAUGGUAACGCGUCUCCCUCCUAAGGAGAAGACUGCGGGUUCGAGUCCCGUACGGAGCG [G1A G6U A70G], the “yeast fitness (ln)” value is reported as -0.192.
For GUUCCAUUGGCGUAAUGGUAACGCGUUUCCCUCCUAAGGAGACGAUUGCGGGUUCGAGUCCCGUAUGGAGUG [G6A C27U A43C C46U C66U A70G C71U], the “yeast fitness (ln)” value was -0.213.
In the case of AUUCCAUUGGCGUAAUGGUAACGCGUUUCCCUCCUAAGGAGAAGACUGCGGGUUCGAGUCCCGUACGGAGCG [G1A G6A C27U A70G], the “yeast fitness (ln)” value is reported as -0.34.
In the case of AUUCCUUUGGCGUAAUGGUAACGCGUCUCCCUCCUAAGGAGAAGAUUGCGGGUUCGAGUCCCGUACGGGAUG [G1A G6U C46U A69G C71U], the “yeast fitness (ln)” value is reported as -0.297.
In the case of GUUCCUUUGGCGUAAUGGUAACGCGUCUCCCUCCUAAGGAGACGAUUGCGGGUUCGAGUCCCGUACGGGACG [G6U A43C C46U A69G], the “yeast fitness (ln)” value is reported as -0.176.
In the case of ACUCCUUUGGCGUAAUGGUAACGCGUCUCCCUCCUAAGGAGAAGACUGCGGGUUCGAGUCCCGUAUGGAGUG [G1A U2C G6U C66U A70G C71U], the “yeast fitness (ln)” value is reported as -0.0525.
In the case of ACUCCUUUGGCGUAAUGGUAACGCGUCUCCCUCCUAAGGAGACGAUUGCGGGUUCGAGUCCCGUAUGGAUCG [G1A U2C G6U A43C C46U C66U A70U], the “yeast fitness (ln)” value is reported as -0.167.
In the case of AGUCCGUUGGCGUAAUGGUAACGCGUUUCCCUCCUAAGGAGACGACUGCGGGUUCGAGUCCCGUAAGGAGCG [G1A U2G C27U A43C C66A A70G], the “yeast fitness (ln)” value is reported as -0.255.
With ACUCCUUUGGCGUAAUGGUAACGCGUUUCCCUCCUAAGGAGAAGAUUGCGGGUUCGAGUCCCGUAAGGAUUG [G1A U2C G6U C27U C46U C66A A70U C71U] the “yeast fitness (ln)” value was -0.264.
With ACUCCUUUGGCGUAAUGGUAACGCGUUUCCCUCCUAAGGAGAAGACUGCGGGUUCGAGUCCCGUACGGGGUG [G1A U2C G6U C27U A69G A70G C71U] the “yeast fitness (ln)” value was -0.22.
For ACUCCAUUGGCGUAAUGGUAACGCGUUUCCCUCCUAAGGAGACGAUUGCGGGUUCGAGUCCCGUACGGGGCG [G1A U2C G6A C27U A43C C46U A69G A70G], the “yeast fitness (ln)” value was -0.225.
For GCUCCGUUGGCGUAAUGGUAACGCGUCUCCCUCCUAAGGAGAAGAUUGCGGGUUCGAGUCCCGUAUGGGGUG [U2C C46U C66U A69G A70G C71U], the “yeast fitness (ln)” value was -0.0462.
For GCUCCUUUGGCGUAAUGGUAACGCGUCUCCCUCCUAAGGAGACGAUUGCGGGUUCGAGUCCCGUAAGGAUCG [U2C G6U A43C C46U C66A A70U], the “yeast fitness (ln)” value was -0.21.
With AUUCCAUUGGCGUAAUGGUAACGCGUUUCCCUCCUAAGGAGAAGAUUGCGGGUUCGAGUCCCGUAUGGGUUG [G1A G6A C27U C46U C66U A69G A70U C71U] the “yeast fitness (ln)” value was -0.436.
For GCUCCGUUGGCGUAAUGGUAACGCGUCUCCCUCCUAAGGAGAAGAUUGCGGGUUCGAGUCCCGUACGGAUCG [U2C C46U A70U], the “yeast fitness (ln)” value was 0.0104.
